The text below walks through data of ChEMBL document CHEMBL4346674, “Structure-activity relationships and mechanistic studies of novel mitochondria-targeted, leishmanicidal derivatives of the 4-aminostyrylquinoline scaffold” (Eur J Med Chem, 2019).

Calls of active or inactive are those of the source.

Series [1] concerns Leishmania pifanoi. Kind of series: Antileishmanial activity against Leishmania pifanoi […] axenic amastigotes incubated for 96 hrs by MTT assay. It counts as functional, organism-based. An outline of the steps: (§1)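 Parasites washed in HBSS-Glc and resuspended at 2×10^6 cells/ml in fresh growth medium with compound at 0.78-50.0 µM. Promastigotes grown in RPMI 1640-modified medium + 10% HIFCS, 72 h at 26 °C; axenic amastigotes in medium 199 + 20% HIFCS + 50 µg/ml hemin, 96 h at 32 °C. MTT 0.5 mg/ml for 2 h, formazan dissolved in SDS (5% final), absorbance 590 nm. Triplicates, ≥2 experiments, IC50 computed.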
(In general: Formazan colour is commonly taken as a measure of viable cells.)

The test system of series [2] is Leishmania donovani. In words: Antileishmanial activity against Leishmania donovani MHOM/SD/00/1S-2D promastigotes incubated for 72 hrs by MTT assay. The series is classed as functional, organism-based. An outline of the steps:
as §1

A short description of series [3]: Selectivity index, ratio of IC50 for mouse J774 cells to IC50 for Leishmania pifanoi […] axenic amastigotes. It counts as toxicity. As to conditions: read-out: Ratio IC50.
Another series has as its system J774. Kind of series: Cytotoxicity against mouse J774 cells incubated for 48 hrs by MTT assay. It counts as cell-based. As to conditions: J774, 48 h. An outline of the steps: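 J774.1 cells grown in RPMI-1640 + 10% heat-inactivated FCS, 2 mM L-glutamine, penicillin-streptomycin, 37 °C, 5% CO2. Seeded at 10^5 cells/well and left overnight, then compound in fresh medium for 48 h. MTT 0.5 mg/ml final, 2 h; SDS 0.1% final, 2 h at 37 °C; read at 595 nm. Triplicate samples, ≥2 independent experiments; CC50 calculated.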

Series [4] deals with Leishmania donovani. In words: Induction of cell cycle arrest in Leishmania donovani MHOM/SD/00/1S-2D promastigotes assessed as cell accumulation in subG1 phase at 10 uM incubated for 48 hrs by propidium iodide staining based flow cytometric analysis (RVb = 4.6%). It counts as functional. (In general: Flow cytometry measures light scatter and fluorescence of single cells or particles in a stream.)

For series [5], the system named is Leishmania donovani. In words: Induction of morphological changes in Leishmania donovani MHOM/SD/00/1S-2D promastigotes assessed as appearance of distended acidocalcisomes at 5 uM incubated for 12 hrs by TEM analysis. It counts as functional, organism-based. In a few lines:
(§2)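 Promastigotes held in full growth medium with compound 5 μM for 12 h. Washed with HBSS, fixed in 5% glutaraldehyde, post-fixed with 2.5% OsO4 for 1 h, dehydrated through graded ethanol, treated with propylene oxide, embedded in Epon 812. Sections cut with a diamond knife and examined by transmission electron microscopy.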

Series [6] deals with Leishmania donovani. Kind of series: Induction of mitochondrial dysfunction in Leishmania donovani MHOM/SD/00/1S-2D promastigotes as mitochondrial membrane potential at 50 uM incubated for 4 hrs by Rh123 staining based flow cytometry. It counts as functional, organism-based.
In series [7] the test system is Leishmania donovani. In words: Induction of morphological changes in Leishmania donovani MHOM/SD/00/1S-2D promastigotes assessed as strong vacuolization of the cytoplasm at 5 uM incubated for 12 hrs by TEM analysis. It counts as functional, organism-based. In a few lines:
as §2

Series [8] has as its system Leishmania donovani. In words: Induction of cell cycle arrest in Leishmania donovani MHOM/SD/00/1S-2D promastigotes assessed as cell accumulation in subG1 phase at 20 uM incubated for 48 hrs by propidium iodide staining based flow cytometric analysis (RVb = 4.6%). It counts as functional.
The subject of series [9] is Leishmania donovani. In words: Induction of morphological changes in Leishmania donovani MHOM/SD/00/1S-2D promastigotes assessed as swollen mitochondrion at 5 uM incubated for 12 hrs by TEM analysis. It counts as functional, organism-based. In a few lines:
as §2

For series [10], the system named is Leishmania donovani. Kind of series: Induction of morphological damage in Leishmania donovani MHOM/SD/00/1S-2D promastigotes assessed as increase in intracellular acidic pH at 5 uM pretreated with acridine orange followed by compound addition and measured at 1 hr by acridine orange based confocal microscopic method. The series is classed as functional, organism-based. An outline of the steps: (§3)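 Promastigotes at 40×10^6 cells/ml loaded with acridine orange 2 μM (5 min, 26 °C), washed and readjusted to the same density. Kinetic fluorescence (ex 488/em 530 nm) followed after adding compound 5 μM once the signal was stable. For confocal imaging, loaded cells were given compound 5 μM for 1 h, washed and immobilized on hydrogel; imaged at ex 488/em 650 nm.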

Series [11] relates to Leishmania donovani. Kind of series: Induction of plasma membrane permeabilization in Leishmania donovani MHOM/SD/00/1S-2D promastigotes at 50 uM by sytox green-based fluorescence assay. It counts as functional, organism-based. In a few lines: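 Promastigotes at 20×10^6 cells/ml in HBSS-Glc with SYTOX Green 1.0 μM final. Compound added after a stable baseline; fluorescence rise (ex 504/em 524 nm) monitored. Values given as percent of full permeabilization by 0.1% Triton X-100.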

The nature of series [12]: Inhibition of luciferase (unknown origin) at 50 uM.
A short description of series [13]: Drug localization in mitochondria of Leishmania pifanoi MHOM/VE/60/Ltrod axenic amastigotes assessed as punctate pattern formation at 20 uM incubated for 1 hr by DAPI staining based confocal microscopic method. The series is classed as ADME. An outline of the steps:
(§4)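 Living axenic amastigotes given compound 20 µM for 1 h at 32 °C, then DAPI 5 µg/ml for 30 min before confocal imaging. Compound ex 488/em 520 nm, DAPI ex 350/em 460 nm. For depolarized mitochondria, 1 mM KCN added 15 min before compound. For colocalization, MitoTracker Red 0.05 µM (10 min, 32 °C) preceded compound; overlap given as Pearson coefficient.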

Series [14] concerns Leishmania pifanoi. In words: Antileishmanial activity against CFSE-labelled Leishmania pifanoi MHOM/VE/60/Ltrod axenic amastigotes infected in mouse peritoneal macrophage assessed as infection index at 10 uM incubated for 12 hrs by DAPI staining based confocal microscopic method (reference value: 5.3 +/- 2.5). The series is classed as functional.
The test system of series [15] is Leishmania donovani. In words: Induction of mitochondrial dysfunction in Leishmania donovani MHOM/SD/00/1S-2D promastigotes as mitochondrial membrane potential at 25 uM incubated for 4 hrs by Rh123 staining based flow cytometry. It counts as functional, organism-based.
Series [16] has as its system Leishmania donovani. Kind of series: Antileishmanial activity against Leishmania donovani promastigotes harboring 3-Luc gene assessed as decrease in parasites viability using DMNEP-D-luciferin as substrate at 50 uM incubated for 10 mins by luminescence assay relative to control. The series is classed as functional. In a few lines: (§5)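 3-Luc L. donovani promastigotes, episomally expressing cytoplasmic firefly luciferase and grown at 26 °C in RPMI 1640-modified medium + 10% HIFCS with G-418 (30 µg/ml). Assay: cells at 20 × 10^6/ml in HBSS-Glc with caged DMNPE-luciferin (50 µM final). Compound added once luminescence plateaued; luminescence followed over time, expressed as % of value at addition (100%). Luciferase inhibition controls run.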

The subject of series [17] is Leishmania donovani. Kind of series: Induction apoptosis in Leishmania donovani MHOM/SD/00/1S-2D promastigotes at 20 uM incubated for 48 hrs by propidium iodide staining based flow cytometric analysis. It counts as functional, organism-based.
A short description of series [18]: Drug localization in KCN-induced depolarized Leishmania pifanoi MHOM/VE/60/Ltrod axenic amastigotes mitochondria at 20 uM pretreated with KCN for 15 mins followed by compound addition and measured at 1 hr by MitoTracker dye based confocal microscopic method. The series is classed as ADME. In a few lines:
as §4

The test system of series [19] is Leishmania donovani. In words: Antileishmanial activity against Leishmania donovani promastigotes harboring 3-Luc gene assessed as threshold concentration of compound using DMNEP-D-luciferin as substrate measured at < 5 mins by luminescence assay. It counts as functional. In a few lines:
as §5

Series [20] has as its system Leishmania donovani. In words: Induction of morphological damage in Leishmania donovani MHOM/SD/00/1S-2D promastigotes assessed as increase in intracellular acidic pH at 5 uM pretreated with acridine orange followed by compound addition by acridine orange based fluorescence assay. It counts as functional, organism-based. An outline of the steps: as §3

As to `COc1ccc2nc(C)cc(Nc3ccc(Oc4ccc(Cl)c5ccccc45)c(Cl)c3)c2c1`, the IC50 in the series on Leishmania pifanoi [1] was 6.2 µM; in the series with Leishmania donovani [2], 4.4 µM; in the series on J774 it was more than 50 µM. For the same molecule, the selectivity ratio in [3] was more than 8.1. The Activity with Leishmania donovani [4] is recorded as 22.5%.
As to `CCOCC(=O)NCCNc1cc(/C=C/c2ccccc2)nc2ccccc12`, the outcome in the series on Leishmania donovani [5], in the series on Leishmania donovani [6], in the series with Leishmania donovani [7], with Leishmania donovani [9], in the series on Leishmania donovani [10] and with Leishmania donovani [15] was Active. Moreover, the outcome in the series with Leishmania donovani [20] was Active. Further, the IC50 with Leishmania pifanoi [1] came to 1.6 µM; in the series on Leishmania donovani [2] it was 3.4 µM; in the series on J774, 22.2 µM. For the same molecule, the Activity with Leishmania donovani [8] was 4.3%; with Leishmania donovani [16], 16.7%; in the series with Leishmania donovani [19], 3.12 µM. The result with Leishmania donovani [11] and with Leishmania donovani [17] was inactive. This molecule had an inhibition in series [12] of less than 2%. Further, the Drug uptake result in series [13] and in [18] was “Active” throughout. For the same molecule, the Activity_index with Leishmania pifanoi [14] is recorded as 1.6. The selectivity ratio in series [3] came out at 13.8.

Usually IC50 stands for the concentration needed to halve the response being measured. A higher IC50 goes with weaker potency in that assay. In general, inhibition refers to the relative decrease from the control value, in per cent. A high value points to a strong effect.
